Experimental data reported in ChEMBL document CHEMBL5506039, “Discovery and Optimization of Tambjamines as a Novel Class of Antileishmanial Agents” (J Med Chem, 2024).
Calls of active or inactive are those of the source. No cut-off for these calls is given here.

What was measured:
Leishmania mexicana [1] = experiment: (§1) Antileishmanial activity against Leishmania mexicana MNYC/BZ/62/M379 amastigotes expressing red-shifted firefly luciferase from integrated ribosomal (28S) RNA locus infected in mouse J774.A1 cells assessed as parasite survival at 0.1 uM measured after 96 hrs by luminescence based analysis relative to control; type: functional; conditions: MNYC/BZ/62/M379, J774.A1
[2] = Cytotoxicity against mouse J774.A1 cells assessed as cell survival at 0.1 uM measured after 96 hrs by SYBR Green II dye based analysis relative to control; type: toxicity; conditions: read-out: Survival
How it was run: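 Uninfected J774A.1 mouse macrophages were plated at 1 × 10⁴ cells/well in DMEM with 10% heat-inactivated FBS and left 3 h at 37 °C to reattach. Compounds were added from DMSO, and analogues were screened at 0.1 μM. After 96 h at 37 °C in 5% CO₂, medium was removed. SYBR Green II (1:1000 in 1% Triton/PBS) was added for 1 h in the dark at room temperature, and fluorescence was read at Ex 485/Em 535 as a DNA-content measure of viability.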

Leishmania mexicana [3] = experiment: Antileishmanial activity against Leishmania mexicana MNYC/BZ/62/M379 amastigotes expressing red-shifted firefly luciferase from integrated ribosomal (28S) RNA locus infected in mouse J774.A1 cells assessed as reduction in parasite survival measured after 96 hrs by luminescence based analysis; type: functional, organism-based; conditions: MNYC/BZ/62/M379, J774.A1, 96 h
How it was run: (§2)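 J774A.1 macrophages infected with stationary-phase luciferase-expressing promastigotes at 10:1 parasites:macrophage, overnight at 37 °C, 5% CO₂. Non-internalized parasites washed off and 1 × 10⁴ cells/well replated in MEM/10% HI-FBS. Compounds in DMSO added as serial 3-fold dilutions (typically 10 μM–1 nM) for 96 h. Luciferase luminescence read; EC50 from log-transformed sigmoidal variable-slope fit. Mean ± SD of ≥2 independent experiments.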

[4] = Cytotoxicity against mouse J774.A1 cells assessed as reduction in cell survival measured after 96 hrs by SYBR Green II dye based analysis; type: toxicity
How it was run: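 Uninfected J774A.1 macrophages, 1 × 10⁴ cells/well in DMEM/10% HI-FBS, reattached 3 h, then exposed to compounds for 96 h. DNA content read after lysis with SYBR Green II (1:1000 in 1% Triton/PBS), 1 h dark at room temperature, fluorescence Ex 485/Em 535.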

[5] = Therapeutic index, ratio of EC50 for mouse J774.A1 cells to EC50 for antileishmanial activity against Leishmania mexicana MNYC/BZ/62/M379 amastigotes expressing red-shifted firefly luciferase from integrated ribosomal (28S) RNA locus infected in mouse J774.A1 cells; type: toxicity, cell-based; conditions: read-out: TI
Leishmania mexicana [6] = experiment: as §1, with “assessed as inhibition of parasite growth” for “assessed as parasite survival”, “of parasite growth at 0.1” for “as parasite survival at 0.1”; type: functional; conditions: MNYC/BZ/62/M379, J774.A1, read-out: INH
[7] = Metabolic stability in pre-warmed pooled human liver microsomes assessed as half life at 1 uM measured upto 60 mins by LC-MS analysis; type: ADME, Microsome
How it was run: (§3)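 Compound at 1 μM final with 0.5 mg/mL pooled human or mouse liver microsomes, 1.3 mM NADP and 3.3 mM MgCl₂ in 100 mM potassium phosphate, pH 7.4. Reaction started with 1 U/mL G6PD at 37 °C with shaking.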

[8] = Metabolic stability in pre-warmed pooled mouse liver microsomes assessed as half life at 1 uM measured upto 60 mins by LC-MS analysis; type: ADME, Microsome; how it was run: as §3
Leishmania donovani = experiment: Antileishmanial activity against Leishmania donovani amastigotes expressing red-shifted firefly luciferase from integrated ribosomal (28S) RNA locus infected in mouse J774.A1 cells assessed as reduction in parasite growth measured after 96 hrs by luminescence based analysis; type: functional, organism-based; conditions: J774.A1, 96 h; how it was run: as §2
[9] = Therapeutic index, ratio of IC50 for human HepG2 cells to EC50 for antileishmanial activity against Leishmania donovani amastigotes expressing red-shifted firefly luciferase from integrated ribosomal (28S) RNA locus infected in mouse J774.A1 cells; type: toxicity, cell-based; conditions: read-out: TI
How it was run: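 TI computed as HepG2 IC50 divided by L. donovani EC50. HepG2: MTT assay with 48 h exposure to 10–0.15 μg/mL (1.6-fold dilutions), triplicates, sigmoidal variable-slope fit. Amastigotes: J774A.1 macrophages infected with RS-luciferase promastigotes at 10:1, washed after 24 h, then 96 h compound exposure (3-fold dilutions, 10 μM–1 nM) in MEM/10% HI-FBS at 37 °C, 5% CO₂; luciferase readout.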

HepG2 = experiment: Cytotoxicity against human HepG2 cells assessed as inhibition of cell growth incubated for 48 hrs by MTT assay; type: toxicity, cell-based
How it was run: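 HepG2 cells, 2.5 × 10⁴/well in supplemented complete MEM, settled overnight at 37 °C, 5% CO₂. Compounds given as 11 duplicate 1.6-fold dilutions, 10 to 0.15 μg/mL, for 48 h. MTT added for 1 h in the dark at room temperature, formazan dissolved in acidified isopropanol, absorbance read. Triplicate runs; IC50 by sigmoidal variable-slope regression.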

Leishmania mexicana [10] = experiment: Antileishmanial activity against Leishmania mexicana amastigotes expressing red-shifted firefly luciferase from integrated ribosomal (28S) RNA locus infected in female BALB/c mouse assessed as retardation of lesion progression by measuring reduction in footpad lesion at 40 mg/kg/day, po …; type: functional, organism-based; conditions: time 20-29 day
Leishmania mexicana [11] = experiment: Antileishmanial activity against Leishmania mexicana amastigotes expressing red-shifted firefly luciferase from integrated ribosomal (28S) RNA locus infected in female BALB/c mouse assessed as retardation of lesion progression by measuring reduction in luminescence signal over infected footpad at …; type: functional, organism-based; conditions: dose 40.0 mg/kg/day, route po, time 20-29 day
[12] = AUC (0 to last) in male ICR-CD1 mouse liver at 40 mg/kg, po administered as single dose and measured upto 72 hrs; type: ADME, organism-based; conditions: in vivo
How it was run: (§4)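 Oral (intragastric) single dose, formulated in 50% PEG-400:50% sterile water, given to male ICR-CD1 mice (23–28 g), three per time point. Terminal cardiac-puncture blood (heparinized) and liver taken at 0, 0.5, 1, 2, 4, 8, 24, 30, 48, 54 and 72 h. Plasma separated by centrifugation at 4 °C. Samples held at −80 °C before drug quantitation and PK parameter calculation.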

[13] = Cmax in male ICR-CD1 mouse liver at 40 mg/kg, po administered as single dose and measured upto 72 hrs; type: ADME, organism-based; conditions: in vivo; how it was run: as §4
[14] = Tmax in male ICR-CD1 mouse liver at 40 mg/kg, po administered as single dose and measured upto 72 hrs; type: ADME, organism-based; conditions: in vivo; how it was run: as §4
[15] = Apparent elimination half life in male ICR-CD1 mouse liver at 40 mg/kg, po administered as single dose and measured upto 72 hrs; type: ADME, organism-based; conditions: in vivo; how it was run: as §4
[16] = AUC (0 to infinity) in male ICR-CD1 mouse liver at 40 mg/kg, po administered as single dose and measured upto 72 hrs; type: ADME, organism-based; conditions: in vivo; how it was run: as §4
[17] = Extrapolated AUC in male ICR-CD1 mouse liver at 40 mg/kg, po administered as single dose and measured upto 72 hrs; type: ADME, organism-based; conditions: in vivo; how it was run: as §4
[18] = Cmax in male ICR-CD1 mouse plasma at 40 mg/kg, po administered as single dose and measured upto 72 hrs; type: ADME, organism-based; conditions: in vivo; how it was run: as §4
[19] = Tmax in male ICR-CD1 mouse plasma at 40 mg/kg, po administered as single dose and measured upto 72 hrs; type: ADME, organism-based; conditions: in vivo; how it was run: as §4
[20] = Apparent elimination half life in male ICR-CD1 mouse plasma at 40 mg/kg, po administered as single dose and measured upto 72 hrs; type: ADME, organism-based; conditions: in vivo; how it was run: as §4
[21] = AUC (0 to last) in male ICR-CD1 mouse plasma at 40 mg/kg, po administered as single dose and measured upto 72 hrs; type: ADME, organism-based; conditions: in vivo; how it was run: as §4
[22] = AUC (0 to infinity) in male ICR-CD1 mouse plasma at 40 mg/kg, po administered as single dose and measured upto 72 hrs; type: ADME, organism-based; conditions: in vivo; how it was run: as §4
[23] = Extrapolated AUC in male ICR-CD1 mouse plasma at 40 mg/kg, po administered as single dose and measured upto 72 hrs; type: ADME, organism-based; conditions: in vivo; how it was run: as §4
[24] = Mutagenicity in Salmonella typhimurium TA100 assessed as increase in revertant rate upto 10 uM incubated for 96 hrs in presence of S9 fraction by AMES test; type: toxicity, subcellular; conditions: salmonella enterica subsp. enterica serovar typhimurium, s9, 96 h
How it was run: (§5)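 96-well Ames format: overnight 37 °C cultures of TA98 and TA100 mixed with exposure medium, with or without S9. Compound tested up to 10 μM, plates incubated 96 h at 37 °C and positive wells over background scored visually. Positive controls were 2-aminoanthracene (with S9) and 4-nitroquinoline N-oxide plus 2-nitrofluorene (without S9).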

[25] = Mutagenicity in Salmonella typhimurium TA100 assessed as increase in revertant rate upto 10 uM incubated for 96 hrs in absence of S9 fraction by AMES test; type: toxicity; conditions: salmonella enterica subsp. enterica serovar typhimurium, s9, 96 h; how it was run: as §5
[26] = Mutagenicity in Salmonella typhimurium […] assessed as increase in revertant rate upto 10 uM incubated for 96 hrs in presence of S9 fraction by AMES test; type: toxicity, subcellular; conditions: salmonella enterica subsp. enterica serovar typhimurium, s9, 96 h; how it was run: as §5
[27] = Mutagenicity in Salmonella typhimurium […] assessed as increase in revertant rate upto 10 uM incubated for 96 hrs in absence of S9 fraction by AMES test; type: toxicity; conditions: salmonella enterica subsp. enterica serovar typhimurium, s9, 96 h; how it was run: as §5

Row | SMILES | survival at 0.1 µM (Leishmania mexicana [1]) | viability at 96 h, 0.1 µM [2] | EC50 (Leishmania mexicana [3]) | EC50 at 96 h [4] | selectivity ratio [5] | percent inhibition of parasite growth at 0.1 µM (Leishmania mexicana [6]) | half-life at 1 µM [7] | half-life at 1 µM [8] | EC50 (Leishmania donovani) | selectivity ratio [9] | IC50 (HepG2) | other results
1 | CCc1ccc(C2=N/C(=C\NC3CCCCCCC3)C(C)=C2C)[nH]1.Cl | 1.3% | 53.6% | 31.4 nM | 573 nM | 18 | > 96% | > 1 h | > 1 h | – | – | – | –
2 | COC1=CC(c2ccc[nH]2)=N/C1=C\NC1CCCCCC1.Cl | 4.84% | 99.6% | 32.5 nM | 550 nM | 17 | > 95% | 0.868 h | – | 139 nM | 73 | – | –
3 | CC1=C(C)/C(=C/NC2CCCCCC2)N=C1c1ccc[nH]1.Cl | 18.2% | 62.8% | 55 nM | 908 nM | 16 | < 80% | 0.752 h | – | 79.5 nM | 268 | 21300 nM | –
4 | C(/NC1CCCCC1)=C1/N=C(c2ccc[nH]2)C2=C1CCCC2.Cl | 40.9% | 60.3% | 130 nM | 2930 nM | 23 | – | 0.445 h | – | – | – | 8210 nM | Activity (Leishmania mexicana [10]): Active; Activity (Leishmania mexicana [11]): Active
5 | Cl.Fc1cc(F)cc(OC2=CC(c3ccc[nH]3)=N/C2=C\NC23CC4CC(CC(C4)C2)C3)c1 | 27.3% | 59.3% | 79 nM | 680 nM | 8.6 | – | > 1 h | > 1 h | 184 nM | 323 | 59400 nM | –
6 | CCc1ccc(C2=N/C(=C\NC3CCCCCC3)C(C)=C2C)[nH]1.Cl | 3.7% | 71.2% | 40.9 nM | 1140 nM | 28 | > 96% | > 1 h | > 1 h | – | – | 2990 nM | Activity (Leishmania mexicana [10]): Active; Activity (Leishmania mexicana [11]): Active; AUClast [12]: 22982 ng·h/mL; Cmax [13]: 3667 ng/mL; Tmax [14]: 2 h; betat1/2(app) [15]: > 36 h; AUC [16]: 23043 ng·h/mL; %AUCextra [17]: 0.262%; Cmax [18]: 35 ng/mL; Tmax [19]: 0 h; betat1/2(app) [20]: > 72 h; AUClast [21]: 2421 ng·h/mL; AUC [22]: 206250 ng·h/mL; %AUCextra [23]: 98.8%; Activity [24]: Non-Toxic; Activity [25]: Non-Toxic; Activity [26]: Non-Toxic; Activity [27]: Non-Toxic
7 | COC1=CC(c2ccc[nH]2)=N/C1=C\Nc1ccc(Cl)c(OC)c1.Cl | 77.6% | 57.3% | – | – | – | ~22% | > 1 h | > 1 h | – | – | – | –
